Measurements taken from ChEMBL document CHEMBL2424632, “Substituted 2-hydroxy-N-(arylalkyl)benzamides induce apoptosis in cancer cell lines” (Eur J Med Chem, 2013).
Each block holds one compound with its values, some of them ahead of it. Calls of active or inactive are those of the source. The calls are words filed in the database; no cut-off is given here.

Assays:
MCF7 = assay: Cytotoxicity against human MCF7 cells after 72 hrs by calcein-AM assay; type: functional, cell-based; conditions: MCF7, 72 h
K562 = assay: Cytotoxicity against human K562 cells after 72 hrs by calcein-AM assay; type: functional, cell-based; conditions: K562, 72 h
G-361 [1] = assay: Upregulation of p27KIP1 protein expression in human G361 cells at 2 to 6 uM after 24 hrs by immunoblotting analysis; type: functional, cell-based
Outline: (§1)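 Asynchronous G361 cells exposed 24 h; lysates made by harvesting in Laemmli sample buffer, resolved by SDS-PAGE, electroblotted to nitrocellulose, blocked, probed overnight with specific primary antibodies, then peroxidase-conjugated secondary antibodies; actin served as loading control.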

G-361 [2] = assay: Induction of apoptosis in human G361 cells assessed as decrease in caspase-3 zymogene at 0.2 to 6 uM after 24 hrs by immunoblotting analysis; type: functional, cell-based; outline: as §1
HOS = assay: Cytotoxicity against human HOS cells after 72 hrs by calcein-AM assay; type: functional, cell-based
G-361 [3] = assay: Induction of autophagy in human G361 cells assessed as fragmentation of LC3 at 0.2 to 6 uM after 24 hrs by immunoblotting analysis; type: functional, cell-based; outline: as §1
G-361 [4] = assay: Cell cycle arrest in human G361 cells assessed as decrease in S phase population at 0.25 to 4 uM after 24 hrs by propidium iodide staining-based flow cytometric analysis in presence of BrdU; type: functional
Outline: (§2)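 Asynchronously growing cells treated 24 h; cultures pulse-labelled with 10 µM BrdU for 30 min at 37 °C before harvest, washed in PBS, fixed in 70% ethanol, denatured in 2 M HCl, neutralized, stained with fluorescein anti-BrdU antibody then propidium iodide; flow cytometry with 488 nm laser; sub-G1 and BrdU-positive S-phase fractions scored.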

G-361 [5] = assay: Induction of apoptosis in human G361 cells assessed as increase in p53 mRNA level; type: functional, cell-based
G-361 [6] = assay: Induction of apoptosis in human G361 cells assessed as decrease in BCL-XL protein expression after 24 hrs by immunoblotting analysis; type: functional, cell-based; outline: as §1
G-361 [7] = assay: Induction of apoptosis in human G361 cells assessed as decrease in caspase-7 zymogene at 0.2 to 6 uM after 24 hrs by immunoblotting analysis; type: functional, cell-based; outline: as §1
HeLa = assay: Cytotoxicity against human HeLa cells after 72 hrs by calcein-AM assay; type: functional, cell-based
G-361 [8] = assay: Induction of apoptosis in human G361 cells assessed as increase in p53 protein level at 0.2 to 6 uM after 24 hrs by immunoblotting analysis; type: functional, cell-based; outline: as §1
G-361 [9] = assay: Induction of apoptosis in human G361 cells assessed as caspase-3/7 activation at 2 uM after 24 hrs by fluorescence assay relative to control; type: functional
Outline: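 G361 cells seeded at 20,000 per well overnight, then exposed 24 h to compound at 2 µM final. 3x caspase-3/7 buffer (HEPES pH 7.4, NaCl, KCl, MgCl2, EGTA, NP-40, CHAPS, sucrose, DTT, PMSF) with Ac-DEVD-AMC substrate added; incubated 37 °C, fluorescence read after 4 h at 346/442 nm; activity expressed relative to untreated cells.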

[10] = target: Mitogen-activated protein kinase; ERK1/ERK2 (Homo sapiens) (UniProt P27361+P28482); assay: Inhibition of ERK1/2 phosphorylation at Thr202/Tyr204 in human G361 cells at 0.22 to 6 uM after 24 hrs by immunoblotting analysis; type: cell-based; conditions: G-361; outline: as §1
G-361 [11] = assay: Upregulation of p27KIP1 protein expression in human G361 cells at 670 nM after 24 hrs by immunoblotting analysis; type: functional, cell-based; outline: as §1
G-361 [12] = assay: Downregulation of cyclin A protein expression in human G361 cells at 0.22 to 6 uM after 24 hrs by immunoblotting analysis; type: functional, cell-based; outline: as §1
G-361 [13] = assay: Effect on cyclin E protein expression in human G361 cells at 0.22 to 6 uM after 24 hrs by immunoblotting analysis; type: functional, cell-based; outline: as §1
G-361 [14] = assay: Downregulation of MDM2 protein expression in human G361 cells at 0.2 to 6 uM after 24 hrs by immunoblotting analysis; type: functional, cell-based; outline: as §1
G-361 [15] = assay: Induction of apoptosis in human G361 cells assessed as increase in BCL-2 protein expression at 0.2 to 6 uM after 24 hrs by immunoblotting analysis; type: functional, cell-based; outline: as §1
[16] = target: RAC-alpha serine/threonine-protein kinase (Homo sapiens) (UniProt P31749); assay: Inhibition of AKT phosphorylation at Ser473 in human G361 cells at 0.22 to 6 uM after 24 hrs by immunoblotting analysis; type: cell-based; conditions: G-361; outline: as §1
G-361 [17] = assay: Downregulation of cyclin B protein expression in human G361 cells at 0.22 to 6 uM after 24 hrs by immunoblotting analysis; type: functional, cell-based; outline: as §1
G-361 [18] = assay: Induction of apoptosis in human G361 cells; type: functional, cell-based
G-361 [19] = assay: Induction of apoptosis in human G361 cells assessed as PARP-1 cleavage at 0.2 to 6 uM after 24 hrs by immunoblotting analysis; type: functional, cell-based; outline: as §1
G-361 [20] = assay: Cell cycle arrest in human G361 cells assessed as increase in sub-G1 phase population at 1 to 4 uM after 24 hrs by propidium iodide staining-based flow cytometric analysis in presence of BrdU; type: functional; outline: as §2
HCT-116 = assay: Cytotoxicity against human HCT116 cells after 72 hrs by calcein-AM assay; type: functional, cell-based; conditions: HCT-116, 72 h
G-361 [21] = assay: Downregulation of CDK4 protein expression in human G361 cells at 0.22 to 6 uM after 24 hrs by immunoblotting analysis; type: functional, cell-based; outline: as §1
G-361 [22] = assay: Cytotoxicity against human G361 cells after 72 hrs by calcein-AM assay; type: functional, cell-based; conditions: G-361, 72 h
G-361 [23] = assay: Induction of apoptosis in human G361 cells assessed as caspase-9 cleavage at 0.2 to 6 uM after 24 hrs by immunoblotting analysis; type: functional, cell-based; outline: as §1
G-361 [24] = assay: Effect on CDK1 protein expression in human G361 cells at 0.22 to 6 uM after 24 hrs by immunoblotting analysis; type: functional, cell-based; outline: as §1
G-361 [25] = assay: Downregulation of p53 protein expression in human G361 cells at 0.2 to 6 uM after 24 hrs by immunoblotting analysis; type: functional, cell-based; outline: as §1
G-361 [26] = assay: Effect on CDK2 protein expression in human G361 cells at 0.22 to 6 uM after 24 hrs by immunoblotting analysis; type: functional, cell-based; outline: as §1

Sequence of Mitogen-activated protein kinase; ERK1/ERK2 (Homo sapiens) (P27361 whole entry, looked up): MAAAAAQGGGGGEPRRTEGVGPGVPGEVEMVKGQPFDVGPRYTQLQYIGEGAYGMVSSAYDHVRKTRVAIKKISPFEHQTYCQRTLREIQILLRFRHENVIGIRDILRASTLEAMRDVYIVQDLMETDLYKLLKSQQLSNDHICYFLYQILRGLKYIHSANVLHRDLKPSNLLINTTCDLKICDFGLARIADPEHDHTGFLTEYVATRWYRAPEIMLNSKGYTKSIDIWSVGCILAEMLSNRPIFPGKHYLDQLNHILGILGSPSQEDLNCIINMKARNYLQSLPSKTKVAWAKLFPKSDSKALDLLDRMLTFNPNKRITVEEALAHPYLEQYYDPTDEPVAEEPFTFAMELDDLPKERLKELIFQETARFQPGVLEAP
Sequence of Mitogen-activated protein kinase; ERK1/ERK2 (Homo sapiens) (P28482 whole entry, looked up): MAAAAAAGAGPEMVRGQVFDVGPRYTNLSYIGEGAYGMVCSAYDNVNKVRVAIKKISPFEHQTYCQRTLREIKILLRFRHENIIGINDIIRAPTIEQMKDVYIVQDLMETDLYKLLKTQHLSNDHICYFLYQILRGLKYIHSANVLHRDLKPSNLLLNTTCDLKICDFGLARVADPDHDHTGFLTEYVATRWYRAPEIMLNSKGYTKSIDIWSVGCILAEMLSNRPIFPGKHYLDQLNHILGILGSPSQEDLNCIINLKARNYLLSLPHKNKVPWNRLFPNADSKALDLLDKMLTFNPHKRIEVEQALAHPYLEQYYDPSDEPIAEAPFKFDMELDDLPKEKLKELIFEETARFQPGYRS
Sequence of RAC-alpha serine/threonine-protein kinase (Homo sapiens) (P31749 whole entry): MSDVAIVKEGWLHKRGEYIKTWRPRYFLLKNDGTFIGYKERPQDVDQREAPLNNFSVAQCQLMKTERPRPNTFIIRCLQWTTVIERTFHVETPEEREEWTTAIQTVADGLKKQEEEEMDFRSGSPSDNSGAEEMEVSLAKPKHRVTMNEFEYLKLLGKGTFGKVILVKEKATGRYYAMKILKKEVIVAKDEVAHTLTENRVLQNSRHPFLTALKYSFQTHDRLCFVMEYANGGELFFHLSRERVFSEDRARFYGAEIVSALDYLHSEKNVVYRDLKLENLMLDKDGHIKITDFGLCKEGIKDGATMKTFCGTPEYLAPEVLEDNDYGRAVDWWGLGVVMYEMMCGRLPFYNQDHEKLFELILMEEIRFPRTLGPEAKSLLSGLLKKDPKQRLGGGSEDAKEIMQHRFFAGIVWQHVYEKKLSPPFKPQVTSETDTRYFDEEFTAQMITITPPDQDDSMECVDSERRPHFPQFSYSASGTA

SMILES: O=C(N[C@H](Cc1ccccc1)C(=O)Nc1ccc(Cl)cc1)c1ccc(Cl)cc1O
IC50 (MCF7): > 10 µM | IC50 (K562): > 10 µM

SMILES: C[C@H](NC(=O)c1cc(Cl)ccc1O)C(=O)Nc1ccc(C(F)(F)F)cc1
IC50 (MCF7): > 12.5 µM | IC50 (K562): > 12.5 µM

SMILES: O=C(N[C@H](Cc1ccccc1)C(=O)Nc1ccc(Cl)c(Cl)c1)c1cc(Cl)ccc1O
IC50 (MCF7): > 10 µM | IC50 (K562): > 10 µM

SMILES: O=C(N[C@@H](Cc1ccccc1)C(=O)Nc1ccc(Cl)c(Cl)c1)c1ccc(Cl)cc1O
IC50 (MCF7): 7.3 µM | IC50 (K562): > 10 µM

SMILES: CC(C)[C@H](NC(=O)c1ccc(Cl)cc1O)C(=O)Nc1ccc(Cl)c(Cl)c1
IC50 (MCF7): > 10 µM | IC50 (K562): > 10 µM

SMILES: C[C@H](NC(=O)c1ccc(Cl)cc1O)C(=O)Nc1ccc(C(F)(F)F)cc1
IC50 (MCF7): > 12.5 µM | IC50 (K562): > 12.5 µM

SMILES: CC(C)[C@@H](NC(=O)c1cc(Cl)ccc1O)C(=O)Nc1cccc(Cl)c1
IC50 (MCF7): > 10 µM | IC50 (K562): > 10 µM

SMILES: O=C(CNC(=O)c1cc(Cl)ccc1O)Nc1cccc(Cl)c1
IC50 (MCF7): > 10 µM | IC50 (K562): > 10 µM

inhibition [10]: Active | inhibition [16]: Active
SMILES: O=C(N[C@H](Cc1ccccc1)C(=O)Nc1ccc(Cl)cc1)c1cc(Cl)ccc1O
Activity (G-361 [1]): inactive | Activity (G-361 [2]): Active | IC50 (HOS): 2.5 µM | Activity (G-361 [3]): Active | Activity (G-361 [4]): Active | Activity (G-361 [5]): inactive | Activity (G-361 [6]): Dose-dependent effect | Activity (G-361 [7]): Active | IC50 (HeLa): 1.1 µM | Activity (G-361 [8]): inactive | fold change (FC) (G-361 [9]): >10 | Activity (G-361 [11]): Active | Activity (G-361 [12]): Active | Activity (G-361 [13]): Active | Activity (G-361 [14]): Active | Activity (G-361 [15]): Active | IC50 (MCF7): 3.5 µM | IC50 (K562): 2.5 µM | Activity (G-361 [17]): Active | Activity (G-361 [18]): Dose-dependent effect | Activity (G-361 [19]): Active | Activity (G-361 [20]): Active | IC50 (HCT-116): 1.7 µM | Activity (G-361 [21]): Active | IC50 (G-361 [22]): 1.3 µM | Activity (G-361 [23]): Active | Activity (G-361 [24]): Active | Activity (G-361 [25]): Active | Activity (G-361 [26]): Active

SMILES: CC(C)[C@H](NC(=O)c1cc(Cl)ccc1O)C(=O)Nc1ccc(C(F)(F)F)cc1
IC50 (HOS): 7 µM | IC50 (HeLa): 5.4 µM | Activity (G-361 [9]): Active | IC50 (MCF7): 7.3 µM | IC50 (K562): 4.5 µM | IC50 (HCT-116): 5.9 µM | IC50 (G-361 [22]): 6.6 µM

SMILES: O=C(N[C@@H](CC1CCCCC1)C(=O)Nc1ccc(Br)cc1)c1cc(Cl)ccc1O
IC50 (HOS): 3.3 µM | IC50 (HeLa): 1.3 µM | fold change (FC) (G-361 [9]): >10 | IC50 (MCF7): 1.9 µM | IC50 (K562): 3 µM | IC50 (HCT-116): 2 µM | IC50 (G-361 [22]): 1.3 µM

SMILES: O=C(N[C@@H](Cc1ccccc1)C(=O)Nc1ccc(Cl)cc1)c1ccc(Cl)cc1O
IC50 (MCF7): 9.1 µM | IC50 (K562): > 10 µM

SMILES: O=C(N[C@@H](Cc1ccccc1)C(=O)Nc1ccc(Cl)c(Cl)c1)c1cc(Cl)ccc1O
IC50 (MCF7): > 10 µM | IC50 (K562): > 10 µM

SMILES: C[C@@H](NC(=O)c1ccc(Cl)cc1O)C(=O)Nc1ccc(Cl)cc1
IC50 (MCF7): > 10 µM | IC50 (K562): > 10 µM

SMILES: CC(C)[C@H](NC(=O)c1ccc(Cl)cc1O)C(=O)Nc1ccc(Br)cc1
IC50 (MCF7): > 10 µM | IC50 (K562): > 10 µM

SMILES: CC(C)[C@H](NC(=O)c1cc(Cl)ccc1O)C(=O)Nc1ccc(Cl)cc1
IC50 (MCF7): > 10 µM | IC50 (K562): > 20 µM

SMILES: C[C@H](NC(=O)c1ccc(Cl)cc1O)C(=O)Nc1ccc(Cl)cc1
IC50 (MCF7): > 10 µM | IC50 (K562): > 10 µM
